# T cruzi intra = inhibitors of intracellular Trypanosoma cruzi, primary screen, cell-based, plate reader, single point, set 2. intracellular Trypanosoma cruzi in host cells. activity score (inhibition), % at 5.01 µM. 22,000 compounds, 4.9% hits. AID 651903, 2012; in the data active means activity score above about 55%; inconclusive means no clear call, values can overlap the other calls;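 further: parasites and compound incubated about four days before reading; 0% = median of neutral control wells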
# INS-1E ATP HTS = protection of INS-1E cells from cytokine death, primary screen, ATP luminescence, single point | protection from cytokine-induced ATP loss, % at 10 µM | AID 488910, 2010 | INS-1E cytokine-induced death, 48 h; normalised: neutral wells 0, positive control 100 | 20,000 compounds, 0.1% hits;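 active means mean replicate protection from cytokine-induced ATP loss at least 50% and at least 75% of replicates each reaching 50%; inconclusive means meets only one of the two criteria, mean or replicate share; inactive means fails both the mean and replicate share criteria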
#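 Material: INS-1E rat cells; Quantity: 8000 cells/well; Buffer or medium: phenol-red-free RPMI with 5% fetal bovine serum; Probe or stimulus: cytokine cocktail of IFN-γ, TNF-α and IL-1β; Compound dosing: single test concentration per compound, delivered by pin transfer; Incubation: 48 h co-treatment, 10 min post-lysis read; Signal: CellTiter-Glo luminescence.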
# A1 apoptosis 2 = A1 inhibitors via caspase activation, primary screen, cell-based, luminescence, HTS, two replicates; caspase activation, % (test concentration not listed); 24,000 tested, under 10 active; MEF A1-2A-BIM cells, caspase-Glo luminescence, 3 h; percent of clofoctol response, DMSO zero; AID 2465, 2010; in the data active means caspase activation above about 5.9%; inconclusive means no clear call, values can overlap the other calls; inactive means below about 2.2%
#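 Material: mouse embryonic fibroblasts co-expressing A1 and BIM (A1-2A-BIM), primed for A1 dependence / Quantity: 2500 cells/well / Buffer or medium: RPMI-1640 growth medium with 10% FBS / Doses: 50 nL compound per well, pinned / Schedule: 3 h compound exposure at 37 °C / Signal: Caspase-Glo luminescence (DEVD substrate) / Measure: Caspase-3/7 activation, seen as rise in luminescence signal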
# Starred values were filed as active, the others as inactive; ? = inconclusive; . = no result given. Many of the other results were omitted from the sample, so hits are more common in it than they were.
SMILES,T cruzi intra,INS-1E ATP HTS,A1 apoptosis 2
C[C@@H]1CN([C@H](C)CO)C(=O)c2cccc(NC(=O)C3CC3)c2O[C@@H]1CN(C)Cc1ccc(C(F)(F)F)cc1,-17,-1,.
C[C@@H]1CN([C@H](C)CO)C(=O)Cc2cc(NC(=O)Nc3ccc(C(F)(F)F)cc3)ccc2O[C@@H]1CN(C)Cc1ccc(C(=O)Nc2ccccc2N)cc1,83*,-11,0
Cc1ccc(S(=O)(=O)Nc2ccc3c(c2)CC(=O)N([C@H](C)CO)C[C@H](C)[C@H](CN(C)S(=O)(=O)c2ccc(Cl)cc2)O3)cc1,12,-4,.
C[C@@H]1CN([C@H](C)CO)C(=O)Cc2cc(NS(=O)(=O)c3ccc(Cl)cc3)ccc2O[C@@H]1CN(C)Cc1ccc(-c2ccccc2)cc1,67*,-42,.
Cc1noc(C)c1S(=O)(=O)Nc1ccc2c(c1)C(=O)N([C@@H](C)CO)C[C@H](C)[C@H](CN(C)Cc1ccc(Cl)c(Cl)c1)O2,62*,-12,0
O=C(N/N=C/c1ccc(I)cc1)c1ccccc1O,-20,-8,-8
Cc1ccc(S(=O)(=O)Nc2ccc3c(c2)CC(=O)N([C@@H](C)CO)C[C@H](C)[C@@H](CN(C)S(=O)(=O)c2cccs2)O3)cc1,-13,-2,0
NC(=O)[C@@H]1[C@H]2C(=O)O[C@H](c3ccccc3)[C@H](c3ccccc3)N2[C@H](c2ccc(O)cc2)[C@@]12C(=O)Nc1ccc(C#CCCO)cc12,.,.,1
O=C(CCCCC(=O)N/N=C/c1ccc(C(=O)O)cc1)NO,-12,9,-2
O=C(O)c1ccc(/C=N/NC(=O)c2ccc(C(=O)NO)cc2)cc1,9,-6,1
C[C@H]1CN([C@@H](C)CO)C(=O)c2cccc(NC(=O)c3ccncc3)c2O[C@@H]1CN(C)Cc1ccncc1,-17,5,.
COC(=O)CCCCCCC(=O)N/N=C/c1cc(C)ccc1O,-9,4,1
O=C(NO)c1ccc(C(=O)N/N=C/c2ccc(O)c(F)c2)cc1,-8,9,.
C[C@@H]1CN([C@H](C)CO)C(=O)Cc2cc(NC(=O)Cc3cn(C)c4ccccc34)ccc2O[C@H]1CN(C)Cc1ccc(-c2ccccc2)cc1,64*,-3,0
O=S(=O)(N[C@@H]1CCCN(Cc2ccc(OCCO)cc2)C1)c1ccc(Cl)cc1,.,.,0
O=C(N/N=C/c1ccc(O)c(O)c1O)c1ccccc1O,57*,-19,-5
O=C(CCCCCC(=O)N/N=C/c1ccc([N+](=O)[O-])s1)NO,64*,20,.
C[C@@H]1CN([C@@H](C)CO)C(=O)c2cccc(NC(=O)c3ccncc3)c2O[C@@H]1CN(C)Cc1ccc2c(c1)OCO2,-1,3,2
O=C(NO)c1ccc(C(=O)N/N=C/c2ccc3ccccc3n2)cc1,.,.,-1
C[C@H](CO)N1C[C@H](C)[C@H](CN(C)Cc2ccc3c(c2)OCO3)Oc2c(NC(=O)Nc3ccc(C(F)(F)F)cc3)cccc2C1=O,62*,-51,0
COc1cc(/C=N/NC(=O)c2cccc(C(=O)NO)c2)c([N+](=O)[O-])cc1OC,-5,0,.
C[C@H]1CN([C@@H](C)CO)C(=O)c2cccc(NC(=O)c3ccncc3)c2O[C@H]1CN(C)CC1CCCCC1,57*,4,0
C[C@@H]1CN([C@H](C)CO)C(=O)c2cccc(NC(=O)c3ccncc3)c2O[C@H]1CN(C)Cc1ccc(Oc2ccccc2)cc1,85*,-26,0
C[C@@H]1CN([C@H](C)CO)C(=O)c2cccc(NC(=O)c3ccc(-c4nccs4)cc3)c2O[C@H]1CN(C)Cc1ccc(Cl)c(Cl)c1,47,-22,2
O=C(NN=C1CCCCCCC1)c1ccccc1O,-21,-3,.
SMILES,T cruzi intra,INS-1E ATP HTS,A1 apoptosis 2
C[C@@H]1CN([C@@H](C)CO)C(=O)c2cccc(NC(=O)c3ccncc3)c2O[C@@H]1CN(C)CC1CCCCC1,-3,-4,.
C[C@@H]1CCCCO[C@H](CN(C)C(=O)NC2CCCCC2)[C@H](C)CN([C@@H](C)CO)C(=O)c2cc(NC(=O)Nc3ccc(C(F)(F)F)cc3)ccc2O1,.,.,1
O=C(N/N=C/c1cc(O)ccc1Br)c1ccccn1,-6,6,-12
C[C@@H]1CN([C@H](C)CO)C(=O)c2cccc(NC(=O)NC3CCCCC3)c2O[C@@H]1CN(C)Cc1ccc(C(F)(F)F)cc1,23,-27,.
O=C(N/N=C/c1cccc(B(O)O)c1)c1ccccn1,-8,4,-10
COc1ccc(NC(=O)Nc2ccc3c(c2)C(=O)N([C@@H](C)CO)C[C@@H](C)[C@@H](CN(C)CC2CCCCC2)OCCCC[C@H](C)O3)cc1,.,.,1
C[C@@H]1CN([C@H](C)CO)C(=O)c2cccc(NC(=O)c3ccc(-c4nccs4)cc3)c2O[C@@H]1CN(C)Cc1ccc2c(c1)OCO2,15,-5,0
Cc1ccc(S(=O)(=O)Nc2ccc3c(c2)CC(=O)N([C@H](C)CO)C[C@@H](C)[C@@H](CN(C)Cc2ccc(C(=O)Nc4ccccc4N)cc2)O3)cc1,60*,-6,0
O=C(NO)c1ccc(C(=O)N/N=C/c2ccc(-c3ccccc3)c(F)c2)cc1,.,.,-1
O=C(CCCCC(=O)N/N=C/c1ccc([N+](=O)[O-])s1)NO,52,1,-1
C[C@@H]1CCCCO[C@H](CN(C)CC2CCCCC2)[C@@H](C)CN([C@H](C)CO)C(=O)c2cc(NC(=O)Nc3ccc(F)cc3)ccc2O1,67*,-23,0
Cc1ccc(S(=O)(=O)N[C@@H](Cc2ccccc2)C(=O)NCCCN=[N+]=[N-])cc1,.,.,-2
C[C@@H]1CN([C@@H](C)CO)C(=O)c2cccc(NC(=O)c3nc4ccccc4s3)c2O[C@@H]1CN(C)CC1CCCCC1,76*,-48,.
COC(=O)CCCCCCC(=O)N/N=C/c1cc(Br)cc(Br)c1O,62*,14,1
C[C@@H]1CN([C@H](C)CO)C(=O)c2cccc(NC(=O)C3CCCCC3)c2O[C@@H]1CN(C)Cc1ccc(C(=O)Nc2ccccc2N)cc1,.,.,-1
C[C@@H]1CN([C@@H](C)CO)C(=O)Cc2cc(NC(=O)Nc3ccc4c(c3)OCO4)ccc2O[C@@H]1CN(C)Cc1ccc(Oc2ccccc2)cc1,65*,-22,.
C[C@@H]1CN([C@H](C)CO)C(=O)Cc2cc(NC(=O)C3CCCCC3)ccc2O[C@H]1CN(C)Cc1ccc(Cl)c(Cl)c1,50,-31,.
O=C(CCCCCCC(=O)N/N=C/c1nccs1)NO,.,.,0
C[C@@H]1CN([C@H](C)CO)C(=O)c2cccc(NC(=O)Nc3ccccc3)c2O[C@H]1CN(C)Cc1ccc(C(=O)Nc2ccccc2N)cc1,76*,4,2
